What is called apparent Kd is the concentration giving half-maximal binding under the conditions of the assay.

Results on 36 sequences are retold here after the EternaBench riboswitch data.

The data set deals with MS2 coat protein. The experiment in a line: apparent Kd, MS2 coat protein; higher = weaker binding; RNA-MaP array; FMN 200 µM where present. The gist of the method:
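Stalled E. coli RNA polymerase transcribed each design on Illumina sequencing-chip clusters. The clusters were titrated with SNAP-549-labelled MS2 coat protein, starting at 0.7 or 1.5 nM and doubling up to 3 µM, first without ligand and then with constant ligand, in 100 mM Tris-HCl pH 7.5, 80 mM KCl, 4 mM MgCl2, BSA, DTT, yeast tRNA and Tween-20. Green signal was normalised to red-channel RNA signal and to the control-cluster median Fmax. The apparent Kd is the median of filtered binding-curve fits made for each cluster.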

[1] abbreviates: designed as: ON switch for flavin mononucleotide, no ligand.
Setting [2] is: ligand present: flavin mononucleotide, designed as: ON switch for flavin mononucleotide.
[3] abbreviates: designed as: OFF switch for flavin mononucleotide, no ligand.
The mark [4] stands for this setting: ligand present: flavin mononucleotide, designed as: OFF switch for flavin mononucleotide.

In the case of “UUACUCAUGUAAGGAUAUGCAGCCGUUUCGGCUGCAGAAGGUACUAUAAUACAUGAGGAUCACCCAUGUCUUUUUAAAUUAGAC”, the “apparent Kd” value under setting [1] came to 111 nM and the “apparent Kd” value under setting [2] was found to be 49.7 nM.

As to “UAUUACAGAUAAGGAUAUCGACAUGAGGAUCACCCAUGUAUUUGGGAAUGUUUACUGAAUUCUUACGAGAAGGUAUACGUACUU”, the “apparent Kd” value reads like this: under setting [3], 154 nM; under setting [4], 118 nM.

As to “GCAUGAAAUGUGAGGAUAUACCUCUGGAUACAUAGGUAGAAGGCACAUGAGGAUCACCCAUGUCCUAAACAUGC”, the “apparent Kd” value under setting [3] came out at 34.7 nM and the “apparent Kd” value under setting [4] worked out at 42.2 nM.

Take “GUAUUUUAAGUAAGGAUAUACCUCUGGAAACAGAGGUAGAAGGUACAUGAGGAUCACCCAUGUUUCUCUUUUGG”: the “apparent Kd” value reads like this: under setting [3], 17 nM; under setting [4], 23.6 nM.

For “AUGCCUUAUGUAGGAUAUGCAUAGAGUUGCUAUGCAGAAGGACAUGAGGAUCACCCAUGUAUGUAUACCUUACAAAUCUAGCAU”, the “apparent Kd” value under setting [3] was determined as 38.6 nM and the “apparent Kd” value under setting [4] amounted to 230 nM.

Consider “ACCGGCGCUUACAUGAGGAUCACCCAUGUGCGCACUCGGGCACAGGAUAUCCAUGGUAAGUAUCGGGAGAAGGGUGAGAAGAAU”, for which the “apparent Kd” value turned out to be 163 nM under setting [1] and 309 nM under setting [2].

For the sequence “AAAACAUACCGAGGAUAUUCAUAUAAUAAAUAAACAUGAGGAUCACCCAUGUGGCGAAAGCCUAGGGAGAAGGCGGAAUGCUAA”, the “apparent Kd” value worked out at 149 nM under setting [1] and 31.8 nM under setting [2].

“AGUCGGAGCAGAGGAUAUACAUGAGGAUCACCCAUGUAAAUGAAAGAUAAGCUGGAAACAGCAAUGUAGAAGGCUGCUCCGACA”: the “apparent Kd” value reads like this: under setting [3], 19.2 nM; under setting [4], 91.6 nM.

“UUACUAUAACAGAAGGGUAGAUAGUAUAUAAAUGCAGGAUAUGUUACAUGAGGAUCACCCAUGUUUCACCCACAUGAGGAUCAC”: the “apparent Kd” value reads like this: under setting [3], 28.5 nM; under setting [4], 40.7 nM.

In the case of “CCUCUACAUGAGGAUCACCCAUGUGAGGAUAUCUCGGAGCAGCCAAUUAAAGCGCUCCAGAGAAGGCACGUGUA”, the “apparent Kd” value is 17.9 nM under setting [3] and 25.2 nM under setting [4].

Regarding “GUUGAGCGUGCUACGCAAAAUAACGCAGAAGGCCAACAUGAGGAUCACCCAUGUAAACGAAAGAUGGAGGAUAUGCGGUUUGGC”, the “apparent Kd” value by setting is: under setting [1], 50.4 nM; under setting [2], 6.81 nM.

In the case of “AAAUUUGACGAAGGAUAUGGAUACAUGAGGAUCACCCAUGUUUAUUUUGUGAUUUUGUUUAAGUACCAGAAGGUCGAAUACAUA”, the “apparent Kd” value is, setting by setting: under setting [3], 39 nM; under setting [4], 63.9 nM.

Take “UCAUAAAUUCGAGGAUAUCGGUGAUAAAGAAGACGAGAAGGCGAUUAGAGAGAGAUGGUUAUAGACAUGAGGAUCACCCAUGUU”: the “apparent Kd” value is, setting by setting: under setting [1], 33.9 nM; under setting [2], 24.1 nM.

In the case of “AGCUGUGGCCGAGGAUAUCACGAACCAUGGAAAACCAUGGAACUCAUACAUGAGGAUCACCCAUGUGAGAAGGCGGUCUCAGCA”, the “apparent Kd” value stood at 34.1 nM under setting [3] and 29.6 nM under setting [4].

Turning to “GAUCACUGAGGAUAUACACAGAUACAAAGUAUCUGAGCGUGACAUGAGGAUCACCCAUGUAGAAGGCAGAGGUC”, the “apparent Kd” value under setting [3] was determined as 190 nM and the “apparent Kd” value under setting [4] came out at 769 nM.

As for “CAGUUGGGCUCAGGAUAUCGGGUUUAACAUGAGGAUCACCCAUGUCGUCCGCGAAAGCGGAAUCACGAGAAGGGAGACCAGCGA”, the “apparent Kd” value under setting [1] stood at 9.12 nM and the “apparent Kd” value under setting [2] is 6.42 nM.

As to “AUCAGCACGUGAGGAUAUGCGUCACUGCGUCAGCAGUGCGGUAAGAUCACAUGAGGAUCACCCAUGUAGAAGGCACGAGCUGAU”, the “apparent Kd” value by setting is: under setting [3], 21.4 nM; under setting [4], 49.8 nM.

In the case of “GCUAGUAUUGCAGGAUAUUGAGAAUAAUUAUGGCAAGAAGGGCAUAACAUGAGGAUCACCCAUGUAUUCCUUAGUGAUACUAGC”, the “apparent Kd” value is, setting by setting: under setting [3], 9.07 nM; under setting [4], 8.33 nM.

With “UGUCGGAGCAGAGGAUAUACAUGAGGAUCACCCAUGUAAUAAAGUGAAGCCUGGAAACAGGCAAUGUAGAAGGUUGCUCCGACA”, the “apparent Kd” value runs as follows: under setting [3], 7.2 nM; under setting [4], 31.5 nM.

Turning to “UUUGUUUGCGGAGGAUAUAUAAGUGGAUCACCCAUAGAAGGCCGAACAUGAGGAUCACCCAUGUUACAUGAGGAUCACCCAUGU”, the “apparent Kd” value under setting [3] is 45.8 nM and the “apparent Kd” value under setting [4] is 51.5 nM.

On to “UGGGACGUGGGAGGAUAUCGGCCUGUAACAGUACGAGAAGGCCCAGUCCAAUAACAGACGGACAUGAGGAUCACCCAUGUCUCA”, for which the “apparent Kd” value is 43.2 nM under setting [1] and 14.3 nM under setting [2].

Turning to “UUUUAACAUGAGGAUCACCCAUGUGAGGAUAUCGAUUUUUUUAUUAAUAUUAAUAAAACGAGAAGGCACAUUUU”, the “apparent Kd” value under setting [3] was 76.2 nM and the “apparent Kd” value under setting [4] is 75.9 nM.

Take “UAUAUUAUUAUAGGAUAUGGAUAUGAUGCAUAUCCAGAAGGGUGAUUAUAAUAUUUUCUGUACAUGAGGAUCACCCAUGUUUAG”: the “apparent Kd” value under setting [1] is 134 nM and the “apparent Kd” value under setting [2] is 32.5 nM.

In the case of “UUCGUGCAGCUUUGCUGUACGCGUACAUGAGGAUCACCCAUGUAGGAUAUGGUACGCUUUGCGUGCUAGAAGGAUAUGGAAAGG”, the “apparent Kd” value runs as follows: under setting [3], 14.7 nM; under setting [4], 16.6 nM.

Regarding “GGUAGGAUCGCAGGAUAUGCUAUCCUUUGGGUAGCAGAAGGGUGAUAACAUGAGGAUCACCCAUGUCCUACCGGGCGUGAGCCC”, the “apparent Kd” value under setting [1] is 57.8 nM and the “apparent Kd” value under setting [2] stood at 1590 nM.

For “UGUAUGGACAGAGGAUAUACAGAUAGGAUCUACUAUCAAACAAUCCUCACAUGAGGAUCACCCAUGUAGAAGGCUGUCCAUACU”, the “apparent Kd” value is, setting by setting: under setting [3], 105 nM; under setting [4], 809 nM.

Take “UAUGUAUUCGUAGGAUAUCCGUUGAAACCGUGUGGAGAAGGACGAACAUGAGGAUCACCCAUGUAUCAUGGUGUAGACAAUUUU”: the “apparent Kd” value by setting is: under setting [3], 75.3 nM; under setting [4], 288 nM.

For the sequence “UUAUUUAUACAAGGAUAUCUAUUGUUAAUUCGACUUACAUGAGGAUCACCCAUGUUUUUAUGUUUAGAGAAGGUGUAAUUUCUG”, the “apparent Kd” value is, setting by setting: under setting [1], 25.8 nM; under setting [2], 26.4 nM.

On to “AGAUGACAAAGUCAUCUCUGACAGACAUGAGGAUCACCCAUGUAGGAUAUGCUACUCAAAGAGUAGCAGAAGGACAUGUGUCUU”, for which the “apparent Kd” value is, setting by setting: under setting [3], 32.3 nM; under setting [4], 183 nM.

With “AUGCUUCUCUCAGGAUAUUACAACAUGAGGAUCACCCAUGUACAUGACAUGACGAUCACGCAUGUUAAGAAGGGAGAGAAGCAU”, the “apparent Kd” value was 718 nM under setting [3] and 583 nM under setting [4].

Take “UGAUCUGUCGCAGGAUAUUACGUUCGGGAUCUCACAUGAGGAUCACCCAUGUAAGAAGGGCGAACAGCAUUCCGGGUCGGGCAA”: the “apparent Kd” value amounted to 19.6 nM under setting [3] and 75.4 nM under setting [4].

In the case of “ACAAAUGGAGGAUAUACAUGAGGAUCACCCAUGUAUAUCCUACAUAUGUGAUAAAAAUGUAGAAGGCCAUUUGA”, the “apparent Kd” value under setting [3] came to 11.6 nM and the “apparent Kd” value under setting [4] came to 10.8 nM.

In the case of “CGUAUAUGGGAGAAGGCAUGUCCCAAAGGGCUAUGAGGAUAUCCUAAGUGUACGCUUUGCGACAUGAGGAUCACCCAUGUAGCA”, the “apparent Kd” value by setting is: under setting [1], 10.5 nM; under setting [2], 6.36 nM.

As for “UUCACGUCAGGAUAUCCAUAUUUCCGAAAUAACGGUACUUUGGAGAAGGGACAUGAGGAUCACCCAUGUCCUCG”, the “apparent Kd” value under setting [4] is 40.1 nM.

Turning to “AUUGUAAUGUCAGGAUAUAUUAUAUUUUACAUAGUAGAAGGGAUAAUUAUACUCAUGUACAUGAGGAUCACCCAUGUUAAAUAU”, the “apparent Kd” value runs as follows: under setting [1], 179 nM; under setting [2], 29.6 nM.

For “CGCAAUAUACAGAAGGAGUUAUUUAGAGGUUUACUAGGAUAUGUUCACAUGAGGAUCACCCAUGUCAUAUGGUUUUUUAUUGCG”, the “apparent Kd” value is 10.1 nM under setting [3] and 8.96 nM under setting [4].
